The source made the active and inactive calls. The rule behind the calls is not given here.
Assays:
[1] = biological target: T1, Glucocorticoid receptor (Homo sapiens, UniProt P04150); assay: Binding affinity towards human glucocorticoid receptor (GR) was determined using [3H]dexamethasone as radioligand in […] cells; type: cell-based
T1 sequence (P04150 whole entry): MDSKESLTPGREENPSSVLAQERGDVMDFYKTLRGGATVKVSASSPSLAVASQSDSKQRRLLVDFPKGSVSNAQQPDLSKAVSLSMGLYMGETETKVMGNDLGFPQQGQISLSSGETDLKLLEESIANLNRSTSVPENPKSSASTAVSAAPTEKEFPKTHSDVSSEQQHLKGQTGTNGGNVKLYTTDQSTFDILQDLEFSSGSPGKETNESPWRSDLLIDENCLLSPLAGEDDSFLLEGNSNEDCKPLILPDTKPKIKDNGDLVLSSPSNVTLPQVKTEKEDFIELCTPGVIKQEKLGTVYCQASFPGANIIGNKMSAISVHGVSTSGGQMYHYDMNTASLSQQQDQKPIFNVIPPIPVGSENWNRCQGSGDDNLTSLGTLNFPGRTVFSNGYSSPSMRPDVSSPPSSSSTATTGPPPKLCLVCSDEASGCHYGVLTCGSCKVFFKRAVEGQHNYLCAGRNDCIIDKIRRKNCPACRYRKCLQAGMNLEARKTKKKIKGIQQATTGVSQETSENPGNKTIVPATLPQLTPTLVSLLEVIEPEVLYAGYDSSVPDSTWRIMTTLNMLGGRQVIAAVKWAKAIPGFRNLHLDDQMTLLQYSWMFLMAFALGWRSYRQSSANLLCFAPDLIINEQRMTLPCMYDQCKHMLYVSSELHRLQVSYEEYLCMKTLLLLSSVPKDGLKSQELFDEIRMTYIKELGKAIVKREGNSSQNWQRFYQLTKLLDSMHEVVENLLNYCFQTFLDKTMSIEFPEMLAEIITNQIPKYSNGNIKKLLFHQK

[2] = biological target: T1, Glucocorticoid receptor; assay: Transcriptional repression in HepG2 cells expressing human glucocorticoid receptor; - = low efficacy or a functional efficacy <20%; type: cell-based
How it was run: (§1)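 Cotransfection in HepG2 cells with a luciferase reporter under an E-selectin promoter carrying one NFκB and one AP-1 site. Readout is repression of transcription. Seven-point half-log concentration-response curves. EC50 taken at half-maximal response. Efficacy expressed as % of the dexamethasone maximum. Mean of two experiments in triplicate, single run, or ≥3 experiments.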

[3] = biological target: T1, Glucocorticoid receptor; assay: Transcriptional activation in CV-1 cells expressing human glucocorticoid receptor; - = low efficacy or a functional efficacy <20%; type: cell-based
How it was run: (§2)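 Cotransfection of an hGR receptor plasmid with a luciferase reporter driven by the MMTV promoter (four GREs) in CV-1 cells. Seven-point half-log concentration-response curves. EC50 taken as half-maximal response. Efficacy expressed as % of the dexamethasone maximum. Mean of two experiments in triplicate, single triplicate run, or ≥3 experiments in triplicate.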

[4] = biological target: T2, Glucocorticoid receptor (Homo sapiens) (UniProt P04150); assay: Transcriptional activation in CV-1 cells expressing human glucocorticoid receptor compared to Dexamethasone; - = low efficacy or a functional efficacy <20%; type: cell-based
T2 sequence (whole entry): T1 sequence (P04150 whole entry)
How it was run: (§3)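 GRE activation co-transfection in CV-1 cells: hGR receptor plasmid plus a luciferase reporter driven by part of the MMTV promoter (four GRE sites, no known AP-1 or NFκB affinity). Full seven-point, half-log concentration-response curves run in triplicate. EC50 is the concentration at half-maximal response; efficacy is given as % of the dexamethasone maximal response.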

[5] = biological target: T2, Glucocorticoid receptor (Homo sapiens); assay: Transcriptional repression in HepG2 cells expressing human glucocorticoid receptor compared to Dexamethasone; - = low efficacy or a functional efficacy <20%; type: cell-based
How it was run: (§4)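 Repression co-transfection in HepG2 cells: luciferase reporter under an E-selectin promoter carrying one NFκB and one AP-1 binding site. Full seven-point, half-log concentration-response curves run in triplicate. EC50 is the concentration at half-maximal response; maximal efficacy is given as % of the dexamethasone maximal response.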

[6] = biological target: T2, Glucocorticoid receptor (Homo sapiens); assay: Transcriptional activation in CV-1 cells expressing human glucocorticoid receptor compared to Dexamethasone; type: functional, cell-based; how it was run: as §3
[7] = biological target: T1, Glucocorticoid receptor; assay: Transcriptional repression in HepG2 cells expressing human glucocorticoid receptor; type: functional, cell-based
[8] = biological target: T1, Glucocorticoid receptor; assay: Transcriptional activation in CV-1 cells expressing human glucocorticoid receptor; - = low efficacy or a functional efficacy <5%; type: cell-based; how it was run: as §2
[9] = biological target: T1, Glucocorticoid receptor; assay: Transcriptional repression in HepG2 cells expressing human glucocorticoid receptor; - = low efficacy or a functional efficacy <5%; type: cell-based; how it was run: as §1
[10] = biological target: T2, Glucocorticoid receptor (Homo sapiens); assay: Transcriptional activation in CV-1 cells expressing human glucocorticoid receptor compared to Dexamethasone; - = low efficacy or a functional efficacy <5%; type: cell-based; how it was run: as §3
[11] = biological target: T2, Glucocorticoid receptor (Homo sapiens); assay: Transcriptional repression in HepG2 cells expressing human glucocorticoid receptor compared to Dexamethasone; - = low efficacy or a functional efficacy <5%; type: cell-based; how it was run: as §4
[12] = biological target: T3, Progesterone receptor (Homo sapiens, UniProt P06401); assay: Displacement of [3H]progesterone from human Progesterone receptor A; - = low efficacy or functional efficacy <20%
T3 sequence (P06401 whole entry): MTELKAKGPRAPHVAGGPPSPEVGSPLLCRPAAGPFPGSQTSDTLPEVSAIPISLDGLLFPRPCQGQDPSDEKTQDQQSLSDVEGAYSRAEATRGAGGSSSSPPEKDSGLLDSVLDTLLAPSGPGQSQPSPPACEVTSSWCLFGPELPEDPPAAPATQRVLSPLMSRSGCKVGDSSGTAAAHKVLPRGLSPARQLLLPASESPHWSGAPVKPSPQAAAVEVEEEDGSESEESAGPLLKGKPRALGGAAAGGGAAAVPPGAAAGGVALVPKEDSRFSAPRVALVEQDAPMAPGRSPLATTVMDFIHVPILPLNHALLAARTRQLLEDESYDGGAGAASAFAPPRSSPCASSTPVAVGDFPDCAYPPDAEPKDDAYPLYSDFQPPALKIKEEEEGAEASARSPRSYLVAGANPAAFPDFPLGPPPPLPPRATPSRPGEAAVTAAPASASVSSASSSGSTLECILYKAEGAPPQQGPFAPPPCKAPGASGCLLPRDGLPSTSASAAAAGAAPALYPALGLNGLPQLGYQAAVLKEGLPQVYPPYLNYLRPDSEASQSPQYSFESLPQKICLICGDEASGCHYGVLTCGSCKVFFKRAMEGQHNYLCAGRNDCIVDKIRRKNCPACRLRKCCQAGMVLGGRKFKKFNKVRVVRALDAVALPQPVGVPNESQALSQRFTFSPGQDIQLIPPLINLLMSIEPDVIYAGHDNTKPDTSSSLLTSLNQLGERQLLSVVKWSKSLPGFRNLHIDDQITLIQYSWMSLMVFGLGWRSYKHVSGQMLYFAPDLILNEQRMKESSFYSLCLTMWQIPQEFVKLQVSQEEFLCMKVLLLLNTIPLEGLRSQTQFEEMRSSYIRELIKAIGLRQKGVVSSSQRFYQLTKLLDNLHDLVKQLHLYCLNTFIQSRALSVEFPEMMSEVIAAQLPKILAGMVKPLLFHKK
How it was run: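 Human PR-A expressed from baculovirus in Sf21 cells, cytosol about 40 µg protein. Incubated with about 0.8 nM [3H]progesterone overnight at 4 °C in Tris/EDTA/glycerol/DTT/molybdate buffer, pH 7.6. Nonspecific binding taken with 1 µM unlabeled progesterone. Hydroxyapatite capture, scintillation counting. IC50 from Hill analysis, Ki from Cheng-Prusoff.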

| Compound | Ki [1] [nM] | EC50 [2] | EC50 [3] | Efficacy [6] [%] | EC50 [8] | further results |
| --- | --- | --- | --- | --- | --- | --- |
| C=CCC1Oc2cccc(OCc3ccccc3)c2-c2ccc3c(c21)C(C)=CC(C)(C)N3 (configuration not stated) | 6000 | Not Active | Not Active | – | – | Efficacy [4]: inactive; Efficacy [5]: inactive |
| C=CCC1Oc2cccc(C(=O)OC)c2-c2ccc3c(c21)C(C)=CC(C)(C)N3 (configuration not stated) | 400 | – | – | – | Not Active | EC50 [9]: Not Active; Efficacy [10]: inactive; Efficacy [11]: inactive |
| C=CCC1Oc2cccc(COC)c2-c2ccc3c(c21)C(C)=CC(C)(C)N3 (configuration not stated) | – | – | – | 5 | Not Active | EC50 [7]: 305 nM |
| C=CCC1Oc2ccc(OCC)c(OC)c2-c2ccc3c(c21)C(C)=CC(C)(C)N3 (configuration not stated) | – | Not Active | – | – | – | Ki [12]: Not Active |

Further lines, with some results ahead:

| Ki [1] [nM] | EC50 [2] | EC50 [3] | Efficacy [6] [%] | EC50 [8] | Compound | further results |
| --- | --- | --- | --- | --- | --- | --- |
| 2100 | Not Active | Not Active | – | – | C=CCC1Oc2cccc(OCC3CC3)c2-c2ccc3c(c21)C(C)=CC(C)(C)N3 (configuration not stated) | Efficacy [4]: inactive; Efficacy [5]: inactive |
| 140 | – | – | 7 | Not Active | C=CCC1Oc2cccc(CN)c2-c2ccc3c(c21)C(C)=CC(C)(C)N3 (configuration not stated) | EC50 [7]: 467 nM |
| 88 | Not Active | Not Active | 0 | – | C=CCOc1cccc2c1-c1ccc3c(c1C(CC=C)O2)C(C)=CC(C)(C)N3 (configuration not stated) | – |
| 65 | Not Active | Not Active | 0 | – | C=CCC1Oc2cccc(OCC)c2-c2ccc3c(c21)C(C)=CC(C)(C)N3 (configuration not stated) | – |

From ChEMBL document CHEMBL1144889 (J Med Chem, 2003)
